According to the RNAGym collection of RNA variant scans (doi:10.1002/anie.201605470):

B1: Osa-1-4 twister ribozyme (parent)
chain: CCGCCUAACACUGCCAAUGCCGGUCCCAAGCCCGGAUAAAAGUGGAGGGGGCGG

Variants of: B1
Assay: self-cleavage, relative activity (ratio to wild type); higher = more cleavage; co-transcriptional
How it was run: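 The 48 positions downstream of the cleavage site in a DNA template for a 54-nucleotide Oryza sativa twister ribozyme carried 97 % wild-type base and 1 % of each other base. After in vitro transcription (2 h, 37 °C) with co-transcriptional self-cleavage, the RNA was reverse-transcribed with a template-switching oligonucleotide, PCR-amplified and deep-sequenced. Relative activity is the fraction cleaved, judged by reads with or without upstream sequence and normalised to wild type.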

Variant	self-cleavage
CCGCCUAACACUGCCAGUGCCGGUCCCCAGCCCGGAUAAAAGUGGAGGGGGCGG [A17G A28C]	0.93
CCGCCUAACACUGCCAGUGCCGGUCCCGAGCCCGGAUAAAAGUGGAGGGGGCGG [A17G A28G]	0.42
CCGCCUAACACUGCCAGUGCCGGUCCCUAGCCCGGAUAAAAGUGGAGGGGGCGG [A17G A28U]	0.87
CCGCCUAACACUGCCAGUGCCGGUCCCACGCCCGGAUAAAAGUGGAGGGGGCGG [A17G A29C]	0.07
CCGCCUAACACUGCCAGUGCCGGUCCCAGGCCCGGAUAAAAGUGGAGGGGGCGG [A17G A29G]	0.35
CCGCCUAACACUGCCAGUGCCGGUCCCAUGCCCGGAUAAAAGUGGAGGGGGCGG [A17G A29U]	0.27
CCGCCUAACACUGCCAGUGCCGGUCCCAAGCCCGGCUAAAAGUGGAGGGGGCGG [A17G A36C]	0.82
CCGCCUAACACUGCCAGUGCCGGUCCCAAGCCCGGGUAAAAGUGGAGGGGGCGG [A17G A36G]	0.99
CCGCCUAACACUGCCAGUGCCGGUCCCAAGCCCGGUUAAAAGUGGAGGGGGCGG [A17G A36U]	1.01
CCGCCUAACACUGCCAGUGCCGGUCCCAAGCCCGGAUCAAAGUGGAGGGGGCGG [A17G A38C]	0.96
CCGCCUAACACUGCCAGUGCCGGUCCCAAGCCCGGAUGAAAGUGGAGGGGGCGG [A17G A38G]	0.99
CCGCCUAACACUGCCAGUGCCGGUCCCAAGCCCGGAUUAAAGUGGAGGGGGCGG [A17G A38U]	0.97
CCGCCUAACACUGCCAGUGCCGGUCCCAAGCCCGGAUACAAGUGGAGGGGGCGG [A17G A39C]	0.91
CCGCCUAACACUGCCAGUGCCGGUCCCAAGCCCGGAUAGAAGUGGAGGGGGCGG [A17G A39G]	0.94
CCGCCUAACACUGCCAGUGCCGGUCCCAAGCCCGGAUAUAAGUGGAGGGGGCGG [A17G A39U]	0.95
CCGCCUAACACUGCCAGUGCCGGUCCCAAGCCCGGAUAACAGUGGAGGGGGCGG [A17G A40C]	0.09
CCGCCUAACACUGCCAGUGCCGGUCCCAAGCCCGGAUAAGAGUGGAGGGGGCGG [A17G A40G]	0.89
CCGCCUAACACUGCCAGUGCCGGUCCCAAGCCCGGAUAAUAGUGGAGGGGGCGG [A17G A40U]	0.83
CCGCCUAACACUGCCAGUGCCGGUCCCAAGCCCGGAUAAACGUGGAGGGGGCGG [A17G A41C]	0.9
CCGCCUAACACUGCCAGUGCCGGUCCCAAGCCCGGAUAAAGGUGGAGGGGGCGG [A17G A41G]	0.94
CCGCCUAACACUGCCAGUGCCGGUCCCAAGCCCGGAUAAAUGUGGAGGGGGCGG [A17G A41U]	0.94
CCGCCUAACACUGCCAGUGCCGGUCCCAAGCCCGGAUAAAAGUGGCGGGGGCGG [A17G A46C]	0.1
CCGCCUAACACUGCCAGUGCCGGUCCCAAGCCCGGAUAAAAGUGGGGGGGGCGG [A17G A46G]	0.07
CCGCCUAACACUGCCAGUGCCGGUCCCAAGCCCGGAUAAAAGUGGUGGGGGCGG [A17G A46U]	0.09
CCGCCUAAAACUGCCAGUGCCGGUCCCAAGCCCGGAUAAAAGUGGAGGGGGCGG [A17G C9A]	0.33

Variant	self-cleavage
CCGCCUAAGACUGCCAGUGCCGGUCCCAAGCCCGGAUAAAAGUGGAGGGGGCGG [A17G C9G]	0.78
CCGCCUAAUACUGCCAGUGCCGGUCCCAAGCCCGGAUAAAAGUGGAGGGGGCGG [A17G C9U]	0.47
CCGCCUAACAAUGCCAGUGCCGGUCCCAAGCCCGGAUAAAAGUGGAGGGGGCGG [A17G C11A]	0.5
CCGCCUAACAGUGCCAGUGCCGGUCCCAAGCCCGGAUAAAAGUGGAGGGGGCGG [A17G C11G]	0.3
CCGCCUAACAUUGCCAGUGCCGGUCCCAAGCCCGGAUAAAAGUGGAGGGGGCGG [A17G C11U]	0.68
CCGCCUAACACUGACAGUGCCGGUCCCAAGCCCGGAUAAAAGUGGAGGGGGCGG [A17G C14A]	0.19
CCGCCUAACACUGGCAGUGCCGGUCCCAAGCCCGGAUAAAAGUGGAGGGGGCGG [A17G C14G]	0.29
CCGCCUAACACUGUCAGUGCCGGUCCCAAGCCCGGAUAAAAGUGGAGGGGGCGG [A17G C14U]	0.69
CCGCCUAACACUGCAAGUGCCGGUCCCAAGCCCGGAUAAAAGUGGAGGGGGCGG [A17G C15A]	0.78
CCGCCUAACACUGCGAGUGCCGGUCCCAAGCCCGGAUAAAAGUGGAGGGGGCGG [A17G C15G]	0.71
CCGCCUAACACUGCUAGUGCCGGUCCCAAGCCCGGAUAAAAGUGGAGGGGGCGG [A17G C15U]	0.71
CCGCCUAACACUGCCAGUGACGGUCCCAAGCCCGGAUAAAAGUGGAGGGGGCGG [A17G C20A]	0.89
CCGCCUAACACUGCCAGUGGCGGUCCCAAGCCCGGAUAAAAGUGGAGGGGGCGG [A17G C20G]	0.19
CCGCCUAACACUGCCAGUGUCGGUCCCAAGCCCGGAUAAAAGUGGAGGGGGCGG [A17G C20U]	0.97
CCGCCUAACACUGCCAGUGCAGGUCCCAAGCCCGGAUAAAAGUGGAGGGGGCGG [A17G C21A]	0.8
CCGCCUAACACUGCCAGUGCGGGUCCCAAGCCCGGAUAAAAGUGGAGGGGGCGG [A17G C21G]	0.09
CCGCCUAACACUGCCAGUGCUGGUCCCAAGCCCGGAUAAAAGUGGAGGGGGCGG [A17G C21U]	0.98
CCGCCUAACACUGCCAGUGCCGGUACCAAGCCCGGAUAAAAGUGGAGGGGGCGG [A17G C25A]	0.21
CCGCCUAACACUGCCAGUGCCGGUGCCAAGCCCGGAUAAAAGUGGAGGGGGCGG [A17G C25G]	0.13
CCGCCUAACACUGCCAGUGCCGGUUCCAAGCCCGGAUAAAAGUGGAGGGGGCGG [A17G C25U]	0.87
CCGCCUAACACUGCCAGUGCCGGUCACAAGCCCGGAUAAAAGUGGAGGGGGCGG [A17G C26A]	0.08
CCGCCUAACACUGCCAGUGCCGGUCGCAAGCCCGGAUAAAAGUGGAGGGGGCGG [A17G C26G]	0.12
CCGCCUAACACUGCCAGUGCCGGUCUCAAGCCCGGAUAAAAGUGGAGGGGGCGG [A17G C26U]	0.88
CCGCCUAACACUGCCAGUGCCGGUCCAAAGCCCGGAUAAAAGUGGAGGGGGCGG [A17G C27A]	0.35
